1 compound from ChEMBL document CHEMBL4321880 (J Med Chem, 2020) can be followed below.

One series deals with ASPC1. The experiment in a line: Cytotoxicity against CRISPR/Cas9-mediated CYP3A5 knock-out human AsPC1 cells assessed as cell growth. The series is classed as ADME, cell-based. In a few lines:
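Cells seeded at 10,000/well. Dox-inducible lines were induced with 100 ng/mL doxycycline, then treated 24 h later with compound at 16 two-fold dilutions (0.0003–10 μM) plus 5 μM midazolam, in 0.66% DMSO final, for 24 h. Phase-contrast confluence imaging followed. Values were normalized to six 0.66% DMSO replicates and fitted with a three-parameter log(inhibitor) vs response curve.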

Series [1] deals with T1, Cytochrome P450 3A4 (Homo sapiens, UniProt P08684). The experiment in a line: Binding affinity to His-tagged CYP3A4 (unknown origin) expressed in Escherichia coli DH5alpha assessed as type 1 spectral shift to substrate-bound form by UV-vis spectrophotometric titration analysis. The series is classed as ADME. The method in brief: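 Recombinant His-tagged enzyme expressed in E. coli with groESL chaperones, purified by Ni-NTA, CM-sepharose and S-200 gel filtration (Rz ≥1.3). Ligand added stepwise until heme absorbance stopped changing. Difference spectra taken against the ligand-free spectrum. Peak-minus-trough ΔAbs (388–418 nm) plotted against ligand concentration and fitted with equation 2 for Kd.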

Series [2] deals with T1, Cytochrome P450 3A4. Kind of series: Inhibition of CYP3A4 in human liver microsomes assessed as formation of 1-hydroxymidazolam at 1.85 uM using midazolam as substrate incubated for 10 mins in presence of NADPH by LC-MS/MS analysis. (In general: Liver microsomes are a subcellular fraction often used to study metabolism.)

T1 sequence (P08684 whole entry): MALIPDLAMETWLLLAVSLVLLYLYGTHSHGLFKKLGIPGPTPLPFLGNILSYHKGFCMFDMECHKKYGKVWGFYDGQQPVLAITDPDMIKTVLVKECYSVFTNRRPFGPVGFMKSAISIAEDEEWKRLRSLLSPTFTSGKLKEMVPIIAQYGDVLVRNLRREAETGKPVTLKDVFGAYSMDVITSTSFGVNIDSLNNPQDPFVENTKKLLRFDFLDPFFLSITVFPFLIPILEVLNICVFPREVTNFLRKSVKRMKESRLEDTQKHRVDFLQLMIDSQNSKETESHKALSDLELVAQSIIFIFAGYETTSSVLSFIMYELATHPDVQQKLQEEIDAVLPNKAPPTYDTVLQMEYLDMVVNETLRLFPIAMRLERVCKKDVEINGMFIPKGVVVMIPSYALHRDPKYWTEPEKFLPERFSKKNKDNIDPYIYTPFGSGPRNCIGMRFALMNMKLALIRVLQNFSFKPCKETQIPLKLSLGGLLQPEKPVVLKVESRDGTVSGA

With `CCC(=O)O[C@]1(C(=O)CCl)[C@@H](C)C[C@H]2[C@@H]3CCC4=CC(=O)C=C[C@]4(C)[C@@]3(F)[C@@H](O)C[C@@]21C` [CLOBETASOL PROPIONATE], the Activity entry in the series with ASPC1 is given as “Non-Toxic”; on Cytochrome P450 3A4 [1], “Active”. For the same compound, the “inhibition (INH)” value at Cytochrome P450 3A4 [2] is “Not Active”.
